# Assay results as given in ChEMBL document CHEMBL3758114, “Design, synthesis and biological evaluation of N-phenylquinazolin-4-amine hybrids as dual inhibitors of VEGFR-2 and HDAC” (Eur J Med Chem, 2016).
# What was measured:
# Histone deacetylase = assay: Inhibition of HDAC in human HeLa cell nuclear extracts preincubated for 15 mins followed by addition of Fluor de Lys as substrate for 1 hr by fluorometric assay; assay type: cell-based
# [1] = molecular target: Vascular endothelial growth factor receptor 2 (Homo sapiens, UniProt P35968); assay: Inhibition of VEGFR2 (unknown origin) preincubated for 5 mins followed by addition of ATP/gastrin precursor(Tyr87) biotinylated peptide cocktail incubated for 30 mins by ELISA
# Summary of the method: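 The kit enzyme, 100 ng VEGFR-2 in reaction cocktail, was preincubated with compound dilutions for 5 min at room temperature. The 30 min reaction ran at room temperature and was stopped with EDTA (50 mM, pH 8). Biotinylated peptide was captured on streptavidin wells for 60 min. Phospho-Tyr was detected with anti-pTyr-100 mAb, then HRP anti-mouse IgG, then TMB, read at 450 nm.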
# MCF7 = assay: Antiproliferative activity against human MCF7 cells after 48 hrs by MTT assay; assay type: functional, cell-based; conditions: MCF7, 48 h
# Histone deacetylase 8 = molecular target: T1, Histone deacetylase 8 (Homo sapiens, UniProt Q9BY41); assay: Inhibition of HDAC8 (unknown origin) preincubated for 15 mins followed by addition of Fluor de Lys as substrate for 1 hr by fluorometric assay
# T1 sequence (Q9BY41 whole entry): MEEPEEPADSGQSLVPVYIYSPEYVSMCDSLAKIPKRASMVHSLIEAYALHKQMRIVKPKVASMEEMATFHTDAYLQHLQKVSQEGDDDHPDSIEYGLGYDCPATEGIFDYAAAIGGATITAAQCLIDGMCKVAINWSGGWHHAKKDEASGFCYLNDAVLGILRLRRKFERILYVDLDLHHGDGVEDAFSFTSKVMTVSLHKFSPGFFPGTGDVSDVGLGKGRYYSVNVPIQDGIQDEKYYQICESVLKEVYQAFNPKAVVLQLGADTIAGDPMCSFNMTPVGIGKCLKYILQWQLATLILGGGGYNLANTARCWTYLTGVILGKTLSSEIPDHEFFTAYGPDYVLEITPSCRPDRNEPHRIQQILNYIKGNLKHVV
# Summary of the method: (§1)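 Each isolated HDAC isoform was incubated with compound at a range of concentrations for 15 min at room temperature. The reaction was then started with Fluor de Lys substrate and run for 1 h at room temperature. Developer was added to stop it. Fluorescence was read at excitation 355 nm and emission 460 nm. The assay was run three independent times.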
# [2] = molecular target: T2, Protein deacetylase HDAC6 (Homo sapiens, UniProt Q9UBN7); assay: Inhibition of HDAC6 (unknown origin) preincubated for 15 mins followed by addition of Fluor de Lys as substrate for 1 hr by fluorometric assay; summary of the method: as §1
# T2 sequence (Q9UBN7 whole entry): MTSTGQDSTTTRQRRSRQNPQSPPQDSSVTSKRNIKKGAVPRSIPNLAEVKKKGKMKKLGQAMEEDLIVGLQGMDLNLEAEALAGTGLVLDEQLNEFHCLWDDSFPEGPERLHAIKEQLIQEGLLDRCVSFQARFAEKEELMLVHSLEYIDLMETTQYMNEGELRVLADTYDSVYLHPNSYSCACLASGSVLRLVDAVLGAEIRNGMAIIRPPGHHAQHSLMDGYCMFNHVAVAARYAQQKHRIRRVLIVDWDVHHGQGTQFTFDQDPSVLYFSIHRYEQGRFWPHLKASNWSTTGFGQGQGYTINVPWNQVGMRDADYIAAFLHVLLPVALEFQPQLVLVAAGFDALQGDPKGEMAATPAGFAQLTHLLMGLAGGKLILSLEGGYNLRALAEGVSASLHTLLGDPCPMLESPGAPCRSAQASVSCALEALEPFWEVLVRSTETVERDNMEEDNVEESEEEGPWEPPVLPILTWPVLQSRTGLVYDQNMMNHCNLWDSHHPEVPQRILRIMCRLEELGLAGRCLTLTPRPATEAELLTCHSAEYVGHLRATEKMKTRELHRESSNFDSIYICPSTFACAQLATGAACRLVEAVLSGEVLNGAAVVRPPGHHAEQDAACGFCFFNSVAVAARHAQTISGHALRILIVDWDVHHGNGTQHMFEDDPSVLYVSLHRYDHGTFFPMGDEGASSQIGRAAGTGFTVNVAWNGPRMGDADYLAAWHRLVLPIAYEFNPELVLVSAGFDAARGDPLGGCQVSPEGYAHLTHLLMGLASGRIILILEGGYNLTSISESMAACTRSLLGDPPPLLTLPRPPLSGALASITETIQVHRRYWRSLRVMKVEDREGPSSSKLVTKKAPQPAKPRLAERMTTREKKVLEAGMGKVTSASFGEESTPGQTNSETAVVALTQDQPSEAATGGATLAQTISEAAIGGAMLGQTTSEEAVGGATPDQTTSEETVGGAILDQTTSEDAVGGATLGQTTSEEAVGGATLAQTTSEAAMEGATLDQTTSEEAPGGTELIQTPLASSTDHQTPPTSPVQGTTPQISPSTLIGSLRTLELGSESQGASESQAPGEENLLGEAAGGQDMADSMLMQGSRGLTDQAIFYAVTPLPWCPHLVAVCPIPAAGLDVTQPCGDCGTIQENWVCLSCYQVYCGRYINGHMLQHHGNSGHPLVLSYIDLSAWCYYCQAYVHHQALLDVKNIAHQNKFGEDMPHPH
# Histone deacetylase 2 = Histone deacetylase 2 (Homo sapiens, UniProt Q92769); assay: Inhibition of HDAC2 (unknown origin) preincubated for 15 mins followed by addition of Fluor de Lys as substrate for 1 hr by fluorometric assay; summary of the method: as §1
# Histone deacetylase 1 = Histone deacetylase 1 (Homo sapiens, UniProt Q13547); assay: Inhibition of HDAC1 (unknown origin) preincubated for 15 mins followed by addition of Fluor de Lys as substrate for 1 hr by fluorometric assay; summary of the method: as §1
# Chain of Histone deacetylase 1 (Q13547 whole entry): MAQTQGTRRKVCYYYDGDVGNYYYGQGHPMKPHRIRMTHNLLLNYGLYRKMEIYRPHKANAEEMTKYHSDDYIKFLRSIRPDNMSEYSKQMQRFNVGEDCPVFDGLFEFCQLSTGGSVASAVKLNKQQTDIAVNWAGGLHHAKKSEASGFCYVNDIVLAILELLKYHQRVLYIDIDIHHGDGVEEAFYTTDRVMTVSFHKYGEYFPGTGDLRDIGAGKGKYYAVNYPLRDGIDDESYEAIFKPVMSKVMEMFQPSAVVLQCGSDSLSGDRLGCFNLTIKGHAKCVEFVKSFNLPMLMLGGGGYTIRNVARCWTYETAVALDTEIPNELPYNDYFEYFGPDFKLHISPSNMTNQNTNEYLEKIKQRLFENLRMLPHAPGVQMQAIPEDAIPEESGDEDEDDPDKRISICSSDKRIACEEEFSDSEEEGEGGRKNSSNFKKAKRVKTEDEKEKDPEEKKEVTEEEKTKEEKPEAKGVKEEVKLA
# Chain of Vascular endothelial growth factor receptor 2 (P35968 whole entry): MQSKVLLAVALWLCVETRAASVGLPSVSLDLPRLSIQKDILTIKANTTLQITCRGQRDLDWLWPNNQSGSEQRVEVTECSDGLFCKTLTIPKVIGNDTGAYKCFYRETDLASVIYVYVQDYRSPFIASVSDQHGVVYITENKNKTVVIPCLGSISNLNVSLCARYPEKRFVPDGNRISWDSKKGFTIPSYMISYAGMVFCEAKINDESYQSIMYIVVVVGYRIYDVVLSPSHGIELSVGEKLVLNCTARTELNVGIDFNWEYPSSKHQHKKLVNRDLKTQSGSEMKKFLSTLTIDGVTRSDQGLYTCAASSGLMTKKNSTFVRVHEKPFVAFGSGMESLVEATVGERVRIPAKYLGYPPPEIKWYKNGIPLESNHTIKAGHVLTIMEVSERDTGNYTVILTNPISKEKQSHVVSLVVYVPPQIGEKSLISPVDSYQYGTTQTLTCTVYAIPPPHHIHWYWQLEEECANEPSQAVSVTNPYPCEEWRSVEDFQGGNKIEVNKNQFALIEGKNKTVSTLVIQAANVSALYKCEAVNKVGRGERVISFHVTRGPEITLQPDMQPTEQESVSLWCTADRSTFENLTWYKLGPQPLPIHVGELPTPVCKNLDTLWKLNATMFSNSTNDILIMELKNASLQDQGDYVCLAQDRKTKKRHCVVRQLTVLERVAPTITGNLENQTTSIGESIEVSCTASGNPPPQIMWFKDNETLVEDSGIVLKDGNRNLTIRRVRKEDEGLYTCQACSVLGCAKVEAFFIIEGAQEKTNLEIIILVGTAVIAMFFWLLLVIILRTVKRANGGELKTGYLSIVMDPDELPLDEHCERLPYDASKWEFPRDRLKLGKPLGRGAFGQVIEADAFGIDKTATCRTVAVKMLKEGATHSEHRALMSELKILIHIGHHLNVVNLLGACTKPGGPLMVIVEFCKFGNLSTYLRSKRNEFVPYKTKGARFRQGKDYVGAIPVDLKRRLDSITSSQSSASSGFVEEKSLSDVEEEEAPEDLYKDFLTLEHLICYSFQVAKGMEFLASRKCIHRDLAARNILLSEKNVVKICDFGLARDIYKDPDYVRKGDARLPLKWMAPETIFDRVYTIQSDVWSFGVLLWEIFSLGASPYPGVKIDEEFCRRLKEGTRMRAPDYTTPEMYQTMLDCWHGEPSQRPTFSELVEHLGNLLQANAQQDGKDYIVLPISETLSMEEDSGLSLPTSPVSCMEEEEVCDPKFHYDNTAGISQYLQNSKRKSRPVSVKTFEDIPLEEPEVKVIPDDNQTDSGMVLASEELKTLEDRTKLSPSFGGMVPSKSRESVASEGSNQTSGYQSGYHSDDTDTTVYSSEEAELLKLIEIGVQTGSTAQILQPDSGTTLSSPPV
# Chain of Histone deacetylase 2 (Q92769 whole entry): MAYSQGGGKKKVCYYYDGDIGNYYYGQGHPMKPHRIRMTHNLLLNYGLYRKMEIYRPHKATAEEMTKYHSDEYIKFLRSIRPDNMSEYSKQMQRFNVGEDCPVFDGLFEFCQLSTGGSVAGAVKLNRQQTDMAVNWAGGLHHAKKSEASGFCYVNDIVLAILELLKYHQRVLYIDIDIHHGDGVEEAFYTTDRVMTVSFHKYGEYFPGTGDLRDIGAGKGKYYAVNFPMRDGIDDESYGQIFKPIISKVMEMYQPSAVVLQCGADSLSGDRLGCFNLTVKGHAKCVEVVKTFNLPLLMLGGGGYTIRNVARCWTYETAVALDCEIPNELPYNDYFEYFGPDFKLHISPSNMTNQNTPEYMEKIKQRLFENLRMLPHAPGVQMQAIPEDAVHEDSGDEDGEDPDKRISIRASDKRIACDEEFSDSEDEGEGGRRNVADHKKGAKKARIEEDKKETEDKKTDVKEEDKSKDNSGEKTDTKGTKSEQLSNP
Structure (SMILES),IC50 (Histone deacetylase) [µM],IC50 [1] [µM],IC50 (MCF7) [µM],IC50 (Histone deacetylase 8) [µM],IC50 [2] [µM],IC50 (Histone deacetylase 2) [µM],IC50 (Histone deacetylase 1) [µM]
COc1cc2ncnc(Nc3ccc(F)cc3)c2cc1OCCCCCC(=O)NO,0.029,0.524,18,–,–,–,–
COc1cc2ncnc(Nc3ccc(Br)cc3)c2cc1OCCCCC(=O)NO,0.068,0.059,36,–,–,–,–
COc1cc2ncnc(Nc3ccccc3F)c2cc1OCCCCCC(=O)NO,0.145,0.918,84,–,–,–,–
COc1cc2ncnc(Nc3ccc(Cl)cc3)c2cc1OCCCCCCC(=O)NO,0.0032,0.215,1.7,–,–,–,–
COc1cc2ncnc(Nc3ccccc3Cl)c2cc1OCCCCC(=O)NO,0.128,0.832,78,–,–,–,–
COc1cc2ncnc(Nc3ccc(Br)cc3)c2cc1OCCCCCCC(=O)NO,0.0022,0.074,0.85,0.0046,0.0164,0.0033,0.0018
COc1cc2ncnc(Nc3ccccc3Cl)c2cc1OCCCCCCC(=O)NO,0.018,0.364,7.8,–,–,–,–
COc1cc2ncnc(Nc3ccc(F)cc3)c2cc1OCCCC(=O)NO,1.34,0.376,> 100,–,–,–,–
COc1cc2ncnc(Nc3ccccc3Br)c2cc1OCCCCCC(=O)NO,0.031,> 10,17,–,–,–,–
COc1cc2ncnc(Nc3ccccc3Br)c2cc1OCCCCCCC(=O)NO,0.0088,> 10,2.6,–,–,–,–
COc1cc2ncnc(Nc3ccc(F)cc3)c2cc1OCCCCC(=O)NO,0.139,0.455,74,–,–,–,–
COc1cc2ncnc(Nc3ccc(Br)cc3)c2cc1OCCCC(=O)NO,0.545,0.098,52,–,–,–,–
COc1cc2ncnc(Nc3ccccc3F)c2cc1OCCCCCCC(=O)NO,0.032,0.754,15,–,–,–,–
COc1cc2ncnc(Nc3ccccc3Br)c2cc1OCCCC(=O)NO,0.84,–,–,–,–,–,–
COc1cc2ncnc(Nc3ccccc3Cl)c2cc1OCCCC(=O)NO,1.255,0.857,> 100,–,–,–,–
COc1cc2ncnc(Nc3ccc(F)cc3)c2cc1OCCCCCCC(=O)NO,0.0085,0.27,2.4,–,–,–,–
COc1cc2ncnc(Nc3ccc(Cl)cc3)c2cc1OCCCCC(=O)NO,0.132,0.22,61,–,–,–,–
O=C(CCCCCCC(=O)Nc1ccccc1)NO [VORINOSTAT],–,> 10,–,–,–,–,–
COc1cc2ncnc(Nc3ccccc3F)c2cc1OCCCCC(=O)NO,0.554,0.84,> 100,–,–,–,–
COc1cc2ncnc(Nc3ccccc3Br)c2cc1OCCCCC(=O)NO,0.074,> 10,33,–,–,–,–
COc1cc2ncnc(Nc3ccc(Cl)cc3)c2cc1OCCCC(=O)NO,0.698,0.182,85,–,–,–,–
COc1cc2ncnc(Nc3ccc(Br)cc3)c2cc1OCCCCCC(=O)NO,0.012,0.153,3.5,–,–,–,–
COc1cc2ncnc(Nc3ccccc3F)c2cc1OCCCC(=O)NO,0.673,0.865,> 100,–,–,–,–
COc1cc2ncnc(Nc3ccc(Cl)cc3)c2cc1OCCCCCC(=O)NO,0.011,0.313,4,–,–,–,–
COc1cc2ncnc(Nc3ccccc3Cl)c2cc1OCCCCCC(=O)NO,0.029,0.685,15,–,–,–,–
